Assays:
[1] = molecular target: Coagulation factor X (Homo sapiens, UniProt P00742); test: Binding affinity to purified human coagulation factor Xa (FXa)
[2] = molecular target: Prothrombin (Homo sapiens, UniProt P00734); test: The binding affinity towards thrombin obtained from human purified enzymes.
[3] = molecular target: T1, Serine protease 1 (Homo sapiens, UniProt P07477); test: The binding affinity was measured towards human purified trypsin
Method in brief: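 Human purified enzymes, microtiter format; 0.1 M sodium phosphate, 0.2 M NaCl, 0.5% PEG 6000, pH 7.0. Compound at 10 to 0.00316 µM (eight half-log steps). Absorbance at 405 nm read for 30 min; rates vs uninhibited controls give % activity, Ki calculated from substrate concentration and Km. Duplicate runs with the same internal standards.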

[4] = species on record: Oryctolagus cuniculus; test: The ID50 value was the 50% inhibition of thrombus formation was measured on rabbits; assay type: functional
Method in brief: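 New Zealand rabbits (2-4 kg) under ketamine (50 mg/kg im) plus xylazine (10 mg/kg im). Femoral artery-vein shunt containing silk thread. Compound or saline vehicle given as continuous iv infusion via jugular vein, starting 1 h before shunt flow and continuing throughout (100 min).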

[5] = molecular target: T1, Serine protease 1; test: The binding affinity was measured on trypsin obtained from Human purified enzymes
Method in brief: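 Inhibition constant against human purified trypsin, in 0.1 M sodium phosphate with 0.2 M NaCl and 0.5% PEG 6000, pH 7.0. Eight inhibitor levels were run, 10 down to 0.00316 µM. Absorbance was read at 405 nm for 30 min. Ki was derived from % activity relative to uninhibited rates using Km and substrate concentration. Duplicate runs alongside internal standards.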

T1 sequence (P07477 whole entry): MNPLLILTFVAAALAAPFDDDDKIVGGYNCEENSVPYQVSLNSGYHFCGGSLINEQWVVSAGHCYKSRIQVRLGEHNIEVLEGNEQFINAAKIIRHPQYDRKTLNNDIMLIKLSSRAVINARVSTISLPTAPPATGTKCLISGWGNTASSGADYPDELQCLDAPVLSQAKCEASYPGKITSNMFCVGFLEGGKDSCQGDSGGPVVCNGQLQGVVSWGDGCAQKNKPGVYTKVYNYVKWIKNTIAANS
Sequence of Coagulation factor X (P00742 41-179 limits assumed): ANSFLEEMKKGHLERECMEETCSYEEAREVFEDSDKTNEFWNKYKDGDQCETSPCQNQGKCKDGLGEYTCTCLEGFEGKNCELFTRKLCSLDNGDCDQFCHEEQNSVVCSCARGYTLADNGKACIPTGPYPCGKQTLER
Sequence of Coagulation factor X (P00742 235-488 limits assumed): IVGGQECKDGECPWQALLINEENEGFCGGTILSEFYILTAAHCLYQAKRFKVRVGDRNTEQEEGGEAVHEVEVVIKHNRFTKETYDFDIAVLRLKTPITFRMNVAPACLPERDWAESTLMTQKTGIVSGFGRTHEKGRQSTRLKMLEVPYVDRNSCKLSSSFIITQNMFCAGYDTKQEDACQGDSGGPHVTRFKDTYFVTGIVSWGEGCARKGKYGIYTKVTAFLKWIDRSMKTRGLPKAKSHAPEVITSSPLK

| Ki [1] [µM] | Ki [2] [µM] | Ki [3] [µM] | Ki [5] [µM] | Compound | ID50 [4] [µM/h/kg] |
| --- | --- | --- | --- | --- | --- |
| 0.24 | 2.1 | – | – | COC(=O)CC1(C(=O)Nc2ccc(-c3cccc(C)c3)cc2)CC(c2cccc(C(=N)N)c2)=NO1 (stereo not given) | – |
| 0.2 | 2.7 | 0.39 | – | COC(=O)CC1(C(=O)Nc2ccc(-c3cccc(OC)c3)cc2)CC(c2cccc(C(=N)N)c2)=NO1 (stereo not given) | – |
| 0.028 | 1.4 | 0.23 | – | COC(=O)CC1(C(=O)Nc2ccc(-c3ccccc3C(F)(F)F)cc2)CC(c2cccc(C(=N)N)c2)=NO1 (stereo not given) | – |
| 0.019 | 10.8 | 0.18 | – | COC(=O)CC1(C(=O)Nc2ccc(-c3ccccc3S(N)(=O)=O)nc2)CC(c2cccc(C(=N)N)c2)=NO1 (stereo not given) | – |
| 0.062 | 2.8 | 0.31 | – | COC(=O)CC1(C(=O)Nc2ccc(-c3ccccc3OC)cc2)CC(c2cccc(C(=N)N)c2)=NO1 (stereo not given) | – |
| 0.0088 | 3.1 | 0.3 | – | COC(=O)CC1(C(=O)Nc2ccc(-c3ccccc3S(N)(=O)=O)cc2C)CC(c2cccc(C(=N)N)c2)=NO1 (stereo not given) | – |
| 0.053 | 2.1 | 0.3 | – | COC(=O)CC1(C(=O)Nc2ccc(-c3ccccc3C(=O)OC)cc2)CC(c2cccc(C(=N)N)c2)=NO1 (stereo not given) | – |
| 0.0042 | 3.8 | 0.12 | – | COC(=O)CC1(C(=O)Nc2ccc(-c3ccccc3S(N)(=O)=O)cc2F)CC(c2cccc(C(=N)N)c2)=NO1 (stereo not given) | – |
| 0.068 | 3.1 | 0.34 | – | COC(=O)CC1(C(=O)Nc2ccc(-c3cccc(S(N)(=O)=O)c3)cc2)CC(c2cccc(C(=N)N)c2)=NO1 (stereo not given) | – |
| 0.0042 | 0.6 | 0.1 | – | COC(=O)CC1(C(=O)Nc2ccc(-c3ccccc3S(C)(=O)=O)cc2)CC(c2cccc(C(=N)N)c2)=NO1 (stereo not given) | – |
| 0.22 | 3.5 | 0.47 | – | COC(=O)CC1(C(=O)Nc2ccc(-c3ccccc3)cc2)CC(c2cccc(C(=N)N)c2)=NO1 (stereo not given) | – |
| 0.21 | 1.8 | 0.39 | – | COC(=O)CC1(C(=O)Nc2ccc(-c3ccccc3C)cc2)CC(c2cccc(C(=N)N)c2)=NO1 (stereo not given) | – |
| 0.066 | 1.2 | 0.26 | – | COC(=O)CC1(C(=O)Nc2ccc(-c3ccccc3SC)cc2)CC(c2cccc(C(=N)N)c2)=NO1 (stereo not given) | – |
| 0.24 | 1.2 | 0.57 | – | COC(=O)CC1(C(=O)Nc2ccc(-c3cccc(C(F)(F)F)c3)cc2)CC(c2cccc(C(=N)N)c2)=NO1 (stereo not given) | – |
| – | – | 0.121 | – | COC(=O)CC1(C(=O)Nc2ccc(-c3ccccc3S(N)(=O)=O)cc2)CC(c2cccc(C(=N)N)c2)=NO1.O=C(O)C(F)(F)F (racemic) | 0.6 |
| – | – | – | – | COC(=O)CC1(C(=O)Nc2ncc(-c3ccccc3S(N)(=O)=O)cn2)CC(c2cccc(C(=N)N)c2)=NO1.O=C(O)C(F)(F)F (racemic) | 0.4 |
| 0.00096 | – | 0.025 | – | COC(=O)CC1(C(=O)Nc2ccc(-c3ccccc3S(N)(=O)=O)cn2)CC(c2cccc(C(=N)N)c2)=NO1.O=C(O)C(F)(F)F (racemic) | 0.3 |
| – | > 21 | 0.3 | – | COC(=O)CC1(C(=O)Nc2ccc(-c3ccccc3S(N)(=O)=O)cc2)CC(c2cccc(C(=N)N)c2)=NO1.O=C(O)C(F)(F)F (single isomer, unassigned; (+)) | 2 |
| 0.007 | 18 | 0.13 | – | COC(=O)CC1(C(=O)Nc2ccc(-c3ccccc3S(N)(=O)=O)cn2)CC(c2cccc(C(=N)N)c2)=NO1.O=C(O)C(F)(F)F (single isomer, unassigned; (+)) | 0.6 |
| 0.04 | – | – | 0.055 | CC(=O)N[C@H](Cc1ccccc1)C(=O)N1CCC[C@@H]1C(=O)NC(CCCN=C(N)N)B(O)O (single isomer, unassigned; (-)) | – |
| – | 2.4 | 0.098 | – | COC(=O)CC1(C(=O)Nc2ccc(-c3ccccc3S(N)(=O)=O)cc2)CC(c2cccc(C(=N)N)c2)=NO1.O=C(O)C(F)(F)F (single isomer, unassigned; (-)) | 0.2 |
| 0.0023 | 8.9 | 0.17 | – | COC(=O)CC1(C(=O)Nc2ncc(-c3ccccc3S(N)(=O)=O)cn2)CC(c2cccc(C(=N)N)c2)=NO1.O=C(O)C(F)(F)F (single isomer, unassigned; (-)) | 0.15 |
| 0.00083 | 2.9 | 0.017 | – | COC(=O)CC1(C(=O)Nc2ccc(-c3ccccc3S(N)(=O)=O)cn2)CC(c2cccc(C(=N)N)c2)=NO1.O=C(O)C(F)(F)F (single isomer, unassigned; (-)) | 0.26 |
| 0.00096 | – | 0.025 | – | COC(=O)CC1(C(=O)Nc2ccc(-c3ccccc3S(N)(=O)=O)cn2)CC(c2cccc(C(=N)N)c2)=NO1 (stereo in doubt; 30) | – |
| – | 14 | 0.336 | – | COC(=O)CC1(C(=O)Nc2ncc(-c3ccccc3S(N)(=O)=O)cn2)CC(c2cccc(C(=N)N)c2)=NO1 (stereo in doubt; 31) | – |
| 0.012 | > 21 | 0.71 | – | COC(=O)CC1(C(=O)Nc2ncc(-c3ccccc3S(N)(=O)=O)cn2)CC(c2cccc(C(=N)N)c2)=NO1.O=C(O)C(F)(F)F (stereo in doubt; 34(+)) | >1.5 |
